ChEMBL document CHEMBL1123476, “Synthesis of congeners and prodrugs of the benzene maleimide photoadduct mitindomide as potential antitumor agents. 2” (J Med Chem, 1986)
“And” between values parts separate entries of the source, which are not always exact repeats. Equal values may be shown once.

Assays:
[1] = system: P388; experiment: Compound was tested for antitumor activity in P-388 lymphocytic leukemia system at 191.2 mg/kg dose levels per injection; 0/6; format: functional, Mus musculus
Outline: (§1)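 P-388 leukemia in animals, Q01D×09 schedule: dose given daily for 9 days, in mg/kg per injection. Read-outs are survivors on day 4 (live/total animals), body-weight difference test minus control (g), and % T/C (median lifetime of treated ÷ median lifetime of controls × 100). Some compounds were tested in independent runs at different times.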

[2] = system: P388; experiment: Compound was tested for antitumor activity in P-388 lymphocytic leukemia system at 114.7 mg/kg dose levels per injection; 2/6; format: functional, Mus musculus; outline: as §1
[3] = system: P388; experiment: Compound was tested for antitumor activity in P-388 lymphocytic leukemia system at 24.8 mg/kg dose levels per injection; 6/6; format: functional, Mus musculus; outline: as §1
[4] = system: P388; experiment: Compound was tested for antitumor activity in P-388 lymphocytic leukemia system at 68.8 mg/kg dose levels per injection; 6/6; format: functional, Mus musculus; outline: as §1
[5] = system: P388; experiment: Compound was tested for antitumor activity in P-388 lymphocytic leukemia system at 41.3 mg/kg dose levels per injection; 6/6; format: functional, Mus musculus; outline: as §1
[6] = system: P388; experiment: Compound was tested for antitumor activity in P-388 lymphocytic leukemia system. The difference in body weight was calculated at 24.8 mg/kg dose levels per injection; format: functional, Mus musculus
[7] = system: P388; experiment: Compound was tested for antitumor activity in P-388 lymphocytic leukemia system and the difference in body weight was calculated at 114.7 mg/kg dose levels per injection; format: functional, Mus musculus
[8] = system: P388; experiment: Compound was tested for antitumor activity in P-388 lymphocytic leukemia system and the difference in body weight was calculated at 41.3 mg/kg dose levels per injection; format: functional, Mus musculus
[9] = system: P388; experiment: Compound was tested for antitumor activity in P-388 lymphocytic leukemia system and the difference in body weight was calculated at 68.8 mg/kg dose levels per injection; format: functional, Mus musculus
[10] = system: P388; experiment: Compound was tested for antitumor activity in P-388 lymphocytic leukemia system at 24.8 mg/kg dose levels per injection; format: functional, Mus musculus
Outline: (§2)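 P-388 leukemia in vivo, dosed Q01D×09 (one injection daily for 9 days, mg/kg per injection). Activity is %T/C, the median lifetime of treated animals divided by that of controls, ×100. Live animals on day 4 were counted against the total (survivors day 4). Repeat tests were done independently at different times.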

[11] = system: P388; experiment: Compound was tested for antitumor activity in P-388 lymphocytic leukemia system at 41.3 mg/kg dose levels per injection; format: functional, Mus musculus; outline: as §2
[12] = system: P388; experiment: Compound was tested for antitumor activity in P-388 lymphocytic leukemia system at 68.8 mg/kg dose levels per injection; format: functional, Mus musculus; outline: as §2
[13] = Solubility was determined; INS= less than 0.1; format: physicochemical
[14] = system: P388; experiment: Compound was tested for antitumor activity in P-388 lymphocytic leukemia system at 200 mg/kg dose levels per injection; 3/6; format: functional, Mus musculus; outline: as §1
[15] = system: P388; experiment: Compound was tested for antitumor activity in P-388 lymphocytic leukemia system at 200 mg/kg dose levels per injection; 4/6; format: functional, Mus musculus; outline: as §1
[16] = system: P388; experiment: (§3) Antitumor activity in P-388 lymphocytic leukemia system at 100 mg/kg dose levels per injection.; format: functional, Mus musculus; outline: as §1
[17] = system: P388; experiment: as §3; format: functional, Mus musculus; outline: as §2; remark: listed apart in the source
[18] = system: P388; experiment: Antitumor activity in P-388 lymphocytic leukemia system at 25 mg/kg dose levels per injection.; format: functional, Mus musculus; outline: as §1
[19] = system: P388; experiment: (§4) Antitumor activity in P-388 lymphocytic leukemia system at 50 mg/kg dose levels per injection.; format: functional, Mus musculus; outline: as §1
[20] = system: P388; experiment: Antitumor activity in P-388 lymphocytic leukemia system and the difference in body weight calculated at 100 mg/kg dose levels per injection.; format: functional, Mus musculus; conditions: 100 mg/kg
[21] = system: P388; experiment: Antitumor activity in P-388 lymphocytic leukemia system and the difference in body weight was calculated at 200 mg/kg dose levels per injection.; format: functional, Mus musculus; conditions: 200 mg/kg
[22] = system: P388; experiment: Antitumor activity in P-388 lymphocytic leukemia system and the difference in body weight was calculated at 25 mg/kg dose levels per injection.; format: functional, Mus musculus; conditions: 25 mg/kg
[23] = system: P388; experiment: Antitumor activity in P-388 lymphocytic leukemia system and the difference in body weight was calculated at 50 mg/kg dose levels per injection.; format: functional, Mus musculus; conditions: 50 mg/kg
[24] = system: P388; experiment: Compound was tested for antitumor activity in P-388 lymphocytic leukemia system at 200 mg/kg dose levels per injection.; format: functional, organism-based; parameters: dose 200 mg/kg; conditions: Mus musculus; outline: as §2
[25] = system: P388; experiment: Antitumor activity in P-388 lymphocytic leukemia system at 25 mg/kg dose levels per injection; format: functional, Mus musculus; outline: as §2
[26] = system: P388; experiment: as §4; format: functional, Mus musculus; outline: as §2; remark: listed apart in the source
[27] = system: P388; experiment: Compound was tested for antitumor activity in P-388 lymphocytic leukemia system at 50 mg/kg dose levels per injection; 6/6; format: functional, Mus musculus; outline: as §1
[28] = system: P388; experiment: Compound was tested for antitumor activity in P-388 lymphocytic leukemia system at 200 mg/kg dose levels per injection; 5/5; format: functional, Mus musculus; outline: as §1
[29] = system: P388; experiment: (§5) Antitumor activity in P-388 lymphocytic leukemia system at 200 mg/kg dose levels per injection.; format: functional, Mus musculus; outline: as §1
[30] = system: P388; experiment: Compound was tested for antitumor activity in P-388 lymphocytic leukemia system at 400 mg/kg dose levels per injection; 5/5; format: functional, Mus musculus; outline: as §1
[31] = system: P388; experiment: Compound was tested for antitumor activity in P-388 lymphocytic leukemia system 25 mg/kg dose levels per injection; format: functional, Mus musculus; outline: as §2
[32] = system: P388; experiment: Compound was tested for antitumor activity in P-388 lymphocytic leukemia system and the difference in body weight was calculated at 400 mg/kg dose levels per injection; format: functional, Mus musculus
[33] = system: P388; experiment: as §5; format: functional, Mus musculus; conditions: 200 mg/kg; outline: as §2
[34] = system: P388; experiment: Compound was tested for antitumor activity in P-388 lymphocytic leukemia system at 25 mg/kg dose levels per injection; format: functional, Mus musculus; outline: as §2
[35] = system: P388; experiment: Compound was tested for antitumor activity in P-388 lymphocytic leukemia system. at 400 mg/kg dose levels per injection; format: functional, Mus musculus; outline: as §2
[36] = system: P388; experiment: Compound was tested for antitumor activity in P-388 lymphocytic leukemia system at 100 mg/kg dose levels per injection; 5/5; format: functional, Mus musculus; outline: as §1
[37] = system: P388; experiment: Compound was tested for antitumor activity in P-388 lymphocytic leukemia system at 50 mg/kg dose levels per injection; 5/5; format: functional, Mus musculus; outline: as §1
[38] = system: P388; experiment: Compound was tested for antitumor activity in P-388 lymphocytic leukemia system at 25 mg/kg dose levels per injection; 6/6; format: functional, Mus musculus; outline: as §1
[39] = system: P388; experiment: Compound was tested for antitumor activity in P-388 lymphocytic leukemia system. at 200 mg/kg dose levels per injection; format: functional, Mus musculus; outline: as §2
[40] = system: P388; experiment: Compound was tested for antitumor activity in P-388 lymphocytic leukemia system at 200 mg/kg dose levels per injection; format: functional, Mus musculus; outline: as §2
[41] = system: P388; experiment: Compound was tested for antitumor activity in P-388 lymphocytic leukemia system at 200 mg/kg dose levels per injection; 5/6; format: functional, Mus musculus; outline: as §1
[42] = system: P388; experiment: Compound was tested for antitumor activity in P-388 lymphocytic leukemia system at 100 mg/kg dose levels per injection; 5/6; format: functional, Mus musculus; outline: as §1
[43] = system: P388; experiment: Compound was tested for antitumor activity in P-388 lymphocytic leukemia system at 12.5 mg/kg dose levels per injection; 6/6; format: functional, Mus musculus; outline: as §1
[44] = system: P388; experiment: Compound was tested for antitumor activity in P-388 lymphocytic leukemia system The difference in body weight was calculated at 12.5 mg/kg dose levels per injection; format: functional, Mus musculus
[45] = system: P388; experiment: Compound was tested for antitumor activity in P-388 lymphocytic leukemia system at 12.5 mg/kg dose levels per injection; format: functional, Mus musculus; outline: as §2

## CN1CCN(CN2C(=O)C3C4C=CC(C3C2=O)C2C3C(=O)N(CN5CCN(C)CC5)C(=O)C3C42)CC1.Cl (stereo not given)
[1]
  Survivors at day 4: 0
[2]
  Survivors at day 4: 2
[3]
  Survivors at day 4: 6
[4]
  Survivors at day 4: 6
[5]
  Survivors at day 4: 6
[6]
  Weight difference: 1.2 g
[7]
  Weight difference: -5.9 g
[8]
  Weight difference: -1.8 g
[9]
  Weight difference: -4.6 g
[10]
  T/C: 113%
[11]
  T/C: 130%
[12]
  T/C: 172%

## O=C1C2C3C=CC(C2C(=O)N1CN1CCOCC1)C1C2C(=O)N(CN4CCOCC4)C(=O)C2C31 (stereo not given)
[13]
  Solubility: Insoluble
[14]
  Survivors at day 4: 3
[15]
  Survivors at day 4: 4
[16]
  Survivors at day 4: 6
[17]; 100 mg/kg
  T/C: 120% and 174%
[18]
  Survivors at day 4: 6
[19]
  Survivors at day 4: 6
[20]
  Weight difference: -4.8 g and -3.9 g
[21]
  Weight difference: -6.2 g and -5.9 g
[22]
  Weight difference: -1 g and -0.9 g
[23]
  Weight difference: -1.7 g and -1.5 g
[24]
  T/C: Toxic
[25]; 25 mg/kg
  T/C: 120% and 125%
[26]; 50 mg/kg
  T/C: 148% and 141%
[27]
  Survivors at day 4: 6

## CC(=O)OCN1C(=O)C2C3C=CC(C2C1=O)C1C2C(=O)N(COC(C)=O)C(=O)C2C31 (stereo not given)
[13]
  Solubility: Insoluble
[28]
  Survivors at day 4: 5
[29]
  Survivors at day 4: 6
[16]
  Survivors at day 4: 6
[17]; 100 mg/kg
  T/C: 118% and 155%
[18]
  Survivors at day 4: 6
[30]
  Survivors at day 4: 5
[19]
  Survivors at day 4: 6
[31]
  Weight difference: -0.1 g
[32]
  Weight difference: -2.2 g
[23]
  Weight difference: -0.4 g and -0.7 g
[33]
  T/C: 180% and 133%
[34]
  T/C: 117%
[26]; 50 mg/kg
  T/C: 140% and 115%
[35]
  T/C: 208%
[36]
  Survivors at day 4: 5
[37]
  Survivors at day 4: 5

## CC12C=CC(C)(C3C(=O)NC(=O)C31)C1C3C(=O)NC(=O)C3C12 (stereo not given)
[13]
  Solubility: Insoluble
[29]
  Survivors at day 4: 6
[16]
  Survivors at day 4: 6
[17]
  T/C: 109%
  Weight difference: -4.8 g
[19]
  Survivors at day 4: 6
[38]
  Survivors at day 4: 6
[25]
  T/C: 103%
[34]
  Weight difference: -1.5 g
[26]
  T/C: 108%
  Weight difference: -3.7 g
[39]
  T/C: 97%
[40]
  Weight difference: -6.1 g

## O=C1NC(=O)C2C3C=CC(C12)C1C2C(=O)NC(=O)C2C31 (stereo not given)
[13]
  Solubility: Insoluble
[14]
  Survivors at day 4: 3
[41]
  Survivors at day 4: 5
[42]
  Survivors at day 4: 5
[16]
  Survivors at day 4: 6
[43]
  Survivors at day 4: 6
[17]
  T/C: 94%
  Weight difference: -3.4 g
[17]; 100 mg/kg
  T/C: 177%
[19]
  Survivors at day 4: 6
[38]
  Survivors at day 4: 6
[44]
  Weight difference: 0.2 g
[45]
  T/C: 119%
[24]
  T/C: Toxic
[25]; 25 mg/kg
  T/C: 149% and 142%
[26]; 50 mg/kg
  T/C: 172% and 168%
  Weight difference: -2.2 g and -2 g
[40]; 200 mg/kg
  Weight difference: -7.3 g and -3.1 g
